From paper PMC8884033 (Journal of medicinal chemistry, 2021)

Key:
other kinases = test: KINOMEScan screen; format: binding; details: KINOMEScan at 10 μM
recombinant human GALK1 [1] = target: T1, recombinant human GALK1 (Homo sapiens, UniProt P51570); details: read-out: IC50 against human recombinant GALK1; previously reported lead; cited from earlier work
mouse recombinant GALK1 [2] = target: T2, mouse recombinant GALK1 (Mus musculus, UniProt Q9R0N0); details: read-out: IC50 against mouse recombinant GALK1; previously reported lead; cited from earlier work
T2 sequence (Q9R0N0 whole entry): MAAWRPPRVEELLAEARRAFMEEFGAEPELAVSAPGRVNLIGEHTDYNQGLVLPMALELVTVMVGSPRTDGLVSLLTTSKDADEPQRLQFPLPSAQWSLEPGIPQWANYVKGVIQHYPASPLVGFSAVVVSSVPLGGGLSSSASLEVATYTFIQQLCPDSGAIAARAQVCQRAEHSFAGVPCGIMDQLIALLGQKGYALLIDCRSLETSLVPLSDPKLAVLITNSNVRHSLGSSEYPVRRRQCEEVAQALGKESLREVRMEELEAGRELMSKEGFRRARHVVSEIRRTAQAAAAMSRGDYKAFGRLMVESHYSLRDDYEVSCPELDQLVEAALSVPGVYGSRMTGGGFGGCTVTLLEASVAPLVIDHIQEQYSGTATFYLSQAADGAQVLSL

GALK2 = details: cited from earlier work
[3] = system: Fibroblasts derived from GALT-deficient patients; details: primary fibroblast cells from patients with classic galactosemia; cited from earlier work
recombinant human GALK1 [4] = target: T1, recombinant human GALK1; test: GALK1 biochemical assay; details: for fold improvement in potency compared to compound 2: ratio of GALK1 IC50 vs 2
[5] = Parallel artificial membrane permeability assay; format: in vitro ADME; details: pH 7.4
Method in brief: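 Stirred double-sink PAMPA with a lipid/dodecane membrane designed to model GI passive permeability. Donor and acceptor both at pH 7.4. Test compound from 10 mM DMSO stock, diluted to 0.05 mM in pH 7.4 buffer (0.5% DMSO final). Permeation ran 30 min at room temperature with donor stirring. Donor and acceptor concentrations read by UV plate reader.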

mouse recombinant GALK1 [6] = target: T2, mouse recombinant GALK1; test: GALK1 biochemical assay, mouse enzyme
[7] = system: Fibroblasts derived from GALT-deficient patients; test: Cellular Gal-1P accumulation assay after galactose challenge; format: cell-based, human; details: at 3 μM, patient fibroblasts
Method in brief: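 GALT-deficient patient fibroblasts kept in galactose-free DMEM with 10% FBS. Inhibitor added at set concentrations for 2 to 4 h at 37 °C. Galactose then added to 0.05% for a 4 h challenge. Cells PBS-washed twice and lysed in ice-cold hypotonic buffer (25 mM Tris-HCl pH 7.4, 25 mM NaCl, 0.5 mM EDTA, protease inhibitors). Lysate needle-sheared, then spun 16,000g for 20 min at 4 °C. Gal-1P measured by alkaline phosphatase-coupled method and normalized to protein.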

[8] = Human liver microsome stability; format: in vitro ADME; details: liver microsomes, pH 7.4
[9] = Mouse pharmacokinetic studies; format: in vivo, CD1 mice
Method in brief: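 Fed CD1 mice, 6–8 weeks old, ~25–30 g. Given single IP (50 mpk), PO (30 mpk) or IV doses as solutions in 5% NMP/25% PEG 300/70% of 15% w/w Kolliphor HS 15 in water (5, 3 and 0.6 mg/mL for IP, PO and IV). Heart-puncture blood taken into heparin-Na from 3 mice per time, 5 min–24 h. Plasma analysed by LC/MS/MS. Once-daily cageside observations.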

[10] = male, CD1, mouse, plasma, iv, 3 mg/kg

T1 sequence (P51570 whole entry): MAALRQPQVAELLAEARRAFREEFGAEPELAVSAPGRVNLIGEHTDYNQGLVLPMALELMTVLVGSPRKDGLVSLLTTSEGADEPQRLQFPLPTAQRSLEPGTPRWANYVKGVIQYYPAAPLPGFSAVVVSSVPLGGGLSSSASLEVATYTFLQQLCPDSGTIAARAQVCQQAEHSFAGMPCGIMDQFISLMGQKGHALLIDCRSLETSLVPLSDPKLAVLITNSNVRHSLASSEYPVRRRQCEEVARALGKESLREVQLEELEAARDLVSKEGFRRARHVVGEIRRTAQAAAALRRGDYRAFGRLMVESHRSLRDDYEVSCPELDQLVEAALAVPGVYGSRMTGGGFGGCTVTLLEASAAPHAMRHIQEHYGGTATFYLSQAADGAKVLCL

Compound: O=C1CCCC2=C1C(c1[nH]ncc1Cl)N=C(Nc1nc3ccccc3o1)N2 (centres unmarked) [Compound 1]
- cross-reactivity against other kinases (other kinases): negligible cross-reactivity
- IC50 (recombinant human GALK1 [1]): 7.69 µM
- IC50 (mouse recombinant GALK1 [2]): 13.7 µM
- activity against GALK2 (GALK2): inactive
- effect on gal-1P levels [3]: lowered gal-1P levels

Compound: CC1=C(C(=O)Nc2cccc(C(=O)O)c2)C(c2ccccc2Cl)N=C(Nc2nc3ccccc3o2)N1 (centres unmarked) [Compound 15, 3-(2-(Benzo[d]oxazol-2-ylamino)-4-(2-chlorophenyl)-6-methyl-1,4-dihydropyrimidine-5-carboxamido)benzoic Acid]
- fold improvement in potency compared to compound 2 (recombinant human GALK1 [4]): > 5 fold

Compound: CC1=C(C(=O)Nc2ccc(C(=O)O)cc2)C(c2ccccc2Cl)N=C(Nc2nc3ccccc3o2)N1 (centres unmarked) [Compound 16, 4-(2-(Benzo[d]oxazol-2-ylamino)-4-(2-chlorophenyl)-6-methyl-1,4-dihydropyrimidine-5-carboxamido)benzoic Acid]
- fold improvement in potency compared to compound 2 (recombinant human GALK1 [4]): > 5 fold

Compound: CC1=C(C(=O)NCc2ccc(C(=O)O)cc2)C(c2ccccc2Cl)N=C(Nc2nc3ccccc3o2)N1 (centres unmarked) [Compound 25, 4-((2-(Benzo[d]oxazol-2-ylamino)-4-(2-chlorophenyl)-6-methyl-1,4-dihydropyrimidine-5-carboxamido)methyl)benzoic Acid]
- fold better than 24 (recombinant human GALK1 [4]; GALK1 IC50 vs 24): 2 fold

Compound: CC1=C(C(=O)NCc2cn(C)cn2)C(c2ccccc2Cl)N=C(Nc2nc3ccccc3o2)N1 (centres unmarked) [Compound 32, 2-(Benzo[d]oxazol-2-ylamino)-4-(2-chlorophenyl)-6-methyl-N-((1-methyl-1H-imidazol-4-yl)methyl)-1,4-dihydropyrimidine-5-carboxamide]
- fold improvement in potency compared to compound 2 (recombinant human GALK1 [4]): 7–9 fold

Compound: CC1=C(C(=O)NCc2cnn(C)c2)C(c2ccccc2Cl)N=C(Nc2nc3ccccc3o2)N1 (centres unmarked) [Compound 33, 2-(Benzo[d]oxazol-2-ylamino)-4-(2-chlorophenyl)-6-methyl-N-((1-methyl-1H-pyrazol-4-yl)methyl)-1,4-dihydropyrimidine-5-carboxamide]
- fold improvement in potency compared to compound 2 (recombinant human GALK1 [4]): 7–9 fold

Compound: CC1=C(C(=O)Nc2cc(C(=O)O)ccn2)C(c2ccccc2Cl)N=C(Nc2nc3ccccc3o2)N1 (centres unmarked) [Compound 35, 2-(2-(Benzo[d]oxazol-2-ylamino)-4-(2-chlorophenyl)-6-methyl-1,4-dihydropyrimidine-5-carboxamido)isonicotinic Acid]
- fold improvement in potency compared to compound 2 (recombinant human GALK1 [4]): 10 fold

Compound: CC1=C(C(=O)Nc2cc(C(=O)O)ccn2)C(c2ccccc2Cl)N=C(Nc2nc3ccc(F)cc3o2)N1 (centres unmarked) [Compound 38, 2-(4-(2-Chlorophenyl)-2-((6-fluorobenzo[d]oxazol-2-yl)amino)-6-methyl-1,4-dihydropyrimidine-5-carboxamido)isonicotinic Acid]
- biochemical potency against GALK1 (recombinant human GALK1 [4]): submicromolar

Compound: CC1=C(C(=O)Nc2cc(C(=O)O)ccn2)C(c2ccccc2Cl)N=C(Nc2nc3cccc(N)c3o2)N1 (centres unmarked) [Compound 53, 2-(2-((7-Aminobenzo[d]oxazol-2-yl)amino)-4-(2-chlorophenyl)-6-methyl-1,4-dihydropyrimidine-5-carboxamido)isonicotinic Acid]
- biochemical potency against GALK1 (recombinant human GALK1 [4]): submicromolar
- fold potency improvement over 35 (recombinant human GALK1 [4]; ratio of GALK1 IC50 vs 35): 5 fold

Compound: CC1=C(C(=O)NCc2cnn(C)c2)C(c2ccc(C)cc2Cl)N=C(Nc2nc3cccc(N)c3o2)N1 (centres unmarked) [Compound 67, 2-((7-aminobenzo[d]oxazol-2-yl)amino)-4-(2-chloro-4-methylphenyl)-6-methyl-N-((1-methyl-1H-pyrazol-4-yl)methyl)-1,4-dihydropyrimidine-5-carboxamide]
- Papp at 30 min, 0.05 mM ([5]; PAMPA): 315 ×10⁻⁶ cm/s

Compound: CC1=C(C(=O)NCc2cnn(C)c2)C(c2ccc(C)cc2Cl)N=C(Nc2nc3ccc(F)c(N)c3o2)N1 (centres unmarked) [Compound 68, 2-((7-Amino-6-fluorobenzo[d]oxazol-2-yl)amino)-4-(2-chloro-4-methylphenyl)-6-methyl-N-((1-methyl-1H-pyrazol-4-yl)methyl)-1,4-dihydropyrimidine-5-carboxamide]
- mouse GALK1 inhibition (mouse recombinant GALK1 [6]): submicromolar
- gal-1P/protein levels [7]: ~ 50 % of control
- half-life at 1 μM [8]: 47 min
- PAMPA [5]: 485 10^−6 cm/s
- time up to which plasma concentrations stay above 1 μM ([9]; IP, single 50 mg/kg dose): ~ 7 h
- time after which compound levels are below LLQ ([9]; IV, 3 mpk, plasma): 2 h
- clearance at 24 h [9, 10]: 19.9 mL/min/kg
- half-life [9, 10]: ~24 min

Compound: CCn1cc(CNC(=O)C2=C(C)NC(Nc3nc4cccc(N)c4o3)=NC2c2ccc(C)cc2Cl)cn1 (centres unmarked) [Compound 69, 2-((7-Aminobenzo[d]oxazol-2-yl)amino)-4-(2-chloro-4-methylphenyl)-6-methyl-N-((1-ethyl-1H-pyrazol-4-yl)methyl)-1,4-dihydropyrimidine-5-carboxamide]
- PAMPA [5]: 632 10^−6 cm/s

Compound: CCn1cc(CNC(=O)C2=C(C)NC(Nc3nc4ccc(F)c(N)c4o3)=NC2c2ccc(C)cc2Cl)cn1 (centres unmarked) [Compound 70, 2-((7-Amino-6-fluorobenzo[d]oxazol-2-yl)amino)-4-(2-chloro-4-methylphenyl)-N-((1-ethyl-1H-pyrazol-4-yl)methyl)-6-methyl-1,4-dihydropyrimidine-5-carboxamide]
- fold improvement in GALK1 inhibition over 69 (recombinant human GALK1 [4]; 6′-F vs des-fluoro 69): 4 fold
- mouse GALK1 inhibition (mouse recombinant GALK1 [6]): submicromolar
- PAMPA [5]: 410 10^−6 cm/s

Compound: CC1=C(C(=O)NCc2cnn(C)c2)[C@H](c2ccc(C)cc2Cl)N=C(Nc2nc3cccc(N)c3o2)N1 [Compound (R)-67, (R)-2-((7-Aminobenzo[d]oxazol-2-yl)amino)-4-(2-chloro-4-methylphenyl)-6-methyl-N-((1-methyl-1H-pyrazol-4-yl)methyl)-1,4-dihydropyrimidine-5-carboxamide]
- PAMPA [5]: 661 10^−6 cm/s

Compound: CCn1cc(CNC(=O)C2=C(C)NC(Nc3nc4ccc(F)c(N)c4o3)=N[C@H]2c2ccc(C)cc2Cl)cn1 [Compound (R)-70, (R)-2-((7-Amino-6-fluorobenzo[d]oxazol-2-yl)amino)-4-(2-chloro-4-methylphenyl)-N-((1-ethyl-1H-pyrazol-4-yl)methyl)-6-methyl-1,4-dihydropyrimidine-5-carboxamide]
- fold more potent than the (S)-enantiomer (recombinant human GALK1 [4]; (R) vs (S) enantiomer at C4): 18 fold
- mouse GALK1 inhibition (mouse recombinant GALK1 [6]): submicromolar
- PAMPA [5]: 773 10^−6 cm/s

Compound: CCn1cc(CNC(=O)C2=C(C)NC(Nc3nc4ccc(F)c(N)c4o3)=N[C@@H]2c2ccc(C)cc2Cl)cn1 [Compound (S)-70, (S)-2-((7-Amino-6-fluorobenzo[d]oxazol-2-yl)amino)-4-(2-chloro-4-methylphenyl)-N-((1-ethyl-1H-pyrazol-4-yl)methyl)-6-methyl-1,4-dihydropyrimidine-5-carboxamide]
- PAMPA [5]: 407 10^−6 cm/s
